Test results as given in the EternaBench riboswitch data.

Tested on: MS2 coat protein
Test: apparent Kd, MS2 coat protein; higher = weaker binding; RNA-MaP array; FMN 200 µM where present
Outline: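 Stalled E. coli RNA polymerase produced the designs on Illumina sequencing-chip clusters. SNAP-549-labelled MS2 coat protein was added from 0.7 or 1.5 nM, doubling to 3 µM, without and then with constant ligand, in 100 mM Tris-HCl pH 7.5, 80 mM KCl, 4 mM MgCl2, BSA, DTT, yeast tRNA and Tween-20. The apparent Kd is the median of filtered per-cluster fits of green signal normalised to red-channel RNA signal and control-cluster median Fmax.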

[1] = designed as: OFF switch for flavin mononucleotide, no ligand
[2] = ligand present: flavin mononucleotide, designed as: OFF switch for flavin mononucleotide
[3] = designed as: ON switch for flavin mononucleotide, no ligand
[4] = ligand present: flavin mononucleotide, designed as: ON switch for flavin mononucleotide

Row | Sequence | apparent Kd [1] | apparent Kd [2] | apparent Kd [3] | apparent Kd [4]
1 | AUAUUACGAGGAUAUCGUUUUUUUCACAUGAGGAUCACCCAUGUUAUCCAUGUUUCGUUUCGAGAAGGCGUAAGUU | 50.6 nM | 36.1 nM |  | 
2 | AUCAGCUCGUCAGGAUAUACGUCACUGCGUCAGCAGUGUGGUAAGAUCACAUGAGGAUCACCCAUGUAGAAGGGACGAGCAGAU | 13.7 nM | 262 nM |  | 
3 | GCCGAGUGAGGAUAUACAUGAGGAUCACCCAUGUAAACACGAAAGCAAGUGUCCCUCAGUAGAAGGCGCCUGGA | 14.2 nM | 16.6 nM |  | 
4 | GGAUAGGACAGAGGAUAUACGUGCUAGAGAUACUAGCUAAUAAUCCUUACAUGAGGAUCACCCAUGUAGAAGGCUGUCCUAUCG | 20 nM | 45.1 nM |  | 
5 | GCUCGUAGACAGAAGGCGACAUGAGGAUCACCCAUGUUGGCUCGGGUAUGACCAAUCCGCAUGAUCGAGGAUAUGUCCGCGGGC | 287 nM | 16.4 nM |  | 
6 | AUAUAUGCCCAGAAGGUGCCAGCGAGAGCUGCACAUGAGGAUCACCCAUGUUGUCGGUGACGACGCAAGGAUAUGGGCAUAUAU |  |  | 24.5 nM | 7.26 nM
7 | UUCCUACAUGAGGAUCACCCAUGUCAGGAUAUCUCCUCACCGCGAAUGGGCAGUGAAUAGAGAAGGGACAGGAA | 11.9 nM | 15.9 nM |  | 
8 | GUAGCUAUCGGAGGAUAUUCAUACCGGAUACGGACAUGAGGAUCACCCAUGUCGCGAAAGCGUUGGGAGAAGGCCGAUAGCUAC |  |  | 89.2 nM | 20.4 nM
9 | AGCUACGUUUCGUAGCAGUGUCAUCGAGAAGGCCCUGACAUGAGGAUCACCCAUGUUGUUACAUGGGAGGAUAUCGAUGAUACU |  |  | 13.4 nM | 5.59 nM
10 | CUCAUGUCAGGAUAUUAAGUCCGUAGCCUAUGGCUGCAACAUGAGAAGGGACAUGAGGAUCACCCAUGUCGGGA | 47.5 nM | 76.8 nM |  | 
11 | AAUUUGCACGCAGGAUAUCGAUAUAAAAGCUGACGAGAAGGGCGGUACAUGAGGAUCACCCAUGUGAACGCCGGGUGGUCUCGU | 6.55 nM | 9.34 nM |  | 
12 | CUGAUGUGAGGAUAUCGGACUACGGCCAGGCCGCUAGCAUACGAGAAGGCACAUGAGGAUCACCCAUGUGAGAA | 13.3 nM | 42.7 nM |  | 
13 | UGAUCUUUUGUUAGGAUAUGCUGGGUUUUUUCUCAGCAGAAGGGACAUGAGGAUCACCCAUGUUCUCUCUUUUU | 9.49 nM | 11.6 nM |  | 
14 | AAGGCGCUAGCAGGAUAUGUACAUGAGGAUCACCCAUGUAAAUCUGUAUCUGGUGAAGCGCAAGUAUAGAAGGGCUAACGCUGG | 4.71 nM | 6.2 nM |  | 
15 | GUUGGGUGUCAUGUCGCACAUGAGGAUCACCCAUGUAAGAGGUAGGAUAUCCACGAGUAACAAGAGGAGAAGGGCCGUCAGCGU | 25.8 nM | 32.2 nM |  | 
16 | AGAAAACAUGAGGAUCACCCAUGUGAGGAUAUCGAUGUCCAAGCCCGGGUGCGGGACUCGAGAAGGCACUUGGG | 55.7 nM | 36.8 nM |  | 
17 | GGCUCAGUGACAUGAGGAUCACCCAUGUGGCUCAUUCAACGCAGAAGGCACAAGGGAACACCUCGUGAGGAUAUGCAAGUAGAC |  |  | 367 nM | 36.7 nM
18 | CUUACGCGAGGAUAUACAUGAGGAUCACCCAUGUAACGGUGUGUAAUAUAUAUUGCGUGUAGAAGGUGUGUGGG | 87 nM | 101 nM |  | 
19 | CGUCGAUACCAGAAGGACAUGAGGAUCACCCAUGUAGGAUAUGGGUGACCGGGAUGGCGGACACGCUGCCCGGGCACAUGCGAC |  |  | 10.6 nM | 7.79 nM
20 | AUCCGACAUGUAGGAUAUGCGUGGCGAAGCUAUGCAGAAGGACAUGAGGAUCACCCAUGUUUUACCGUCUGCGUACAGACGGUG | 286 nM | 240 nM |  | 
21 | CUAGAAAGGACAGGAUAUCGGGAUCGAACACCCGACAUGAGGAUCACCCAUGUCGCAAAUGAUAGCGAGAAGGGUCGGACACAA |  |  | 57 nM | 18.6 nM
